In article PMC11890989 (Zoological Research, 2025):
“Also recorded” adds a separate entry of the source. Each block holds one substance with its values, some of them ahead of it.

Columns and labels:
[1] = system: rodents, such as rats and squirrels; settings: ref Al-Arabi & Andrews, 2006, Frare et al., 2021, Puga et al., 2016, Schuhler et al., 2007, Schwartz et al., 2013, Steward et al., 2003; cited from earlier work
[2] = system: rats; settings: obese rats, prolonged TRH administration; ref Al-Arabi & Andrews, 2006; cited from earlier work
[3] = system: AjTRHR; assay: cAMP content; type: cell-based, Apostichopus japonicus; settings: 10^−9–10^−5 mol/L, 30 min; HEK293T, AjTRHR-pcDNA3.1(+); Figure 4C (AjTRH7), Figure 6A (AjTRH1)
Procedure, shortened: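 HEK293T cells transfected with AjTRHR-pcDNA3.1(+) or empty pcDNA3.1(+) were exposed to gradient-diluted peptide (10^−9–10^−5 mol/L) for 30 min. Cells were then washed twice in PBS and lysed, and intracellular cAMP was quantified with a commercial cAMP assay kit.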

[4] = system: Apostichopus japonicus; assay: In vivo feed intake rate; settings: AjTRH1/AjTRH7 injection, A. japonicus
Procedure, shortened: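 Sub-adult sea cucumbers (~30 g) were held in UV-sterilised filtered seawater at 18–20°C, 32 ppt and 12:12 h light/dark. They were fed ad libitum each morning with commercial feed mixed 1:3 with sea mud. Six groups were set up, each in five tanks of six animals. Test peptide in sterile seawater (0.5 or 0.05 mg/mL) or seawater alone was injected at 0.1% (v/w) via the mouth into the coelom at noon every two days, for over 25 days. Uneaten food was collected daily, dried and weighed. FI was calculated per a prior method, and tank was a random factor in linear mixed models with Tukey tests.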

[5] = system: AjTRHR; assay: Ligand binding assays / receptor activation summary; type: cell-based, Apostichopus japonicus; settings: for agonism at AjTRHR: bioinformatics and ligand-binding assays, cAMP/PKA-ERK/MAPK cascade and possibly Ca^2+-dependent pathway
[6] = system: AjTRHR; assay: SRE-Luc reporter assay; type: cell-based, Apostichopus japonicus; settings: 10^-9-10^-5 mol/L; HEK293T expressing AjTRHR; Supplementary Figure S6
[7] = system: AjTRHR; assay: Intracellular Ca2+ mobilization; type: cell-based, Apostichopus japonicus; settings: negative control, reverse sequence of AjTRH7; Supplementary Figure S3B
Procedure, shortened: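 HEK293T cells were grown in DMEM with 10% FBS at 37°C and 5% CO2. At ~70% confluence they were transfected by lipofection with receptor-pcDNA3.1(+). Cells were loaded with 3 μmol/L Fura-2/AM for 30 min, then stimulated with peptide. Test peptides spanned 10−9–10−5 mol/L, with reversed-sequence peptide or empty-vector cells as negative controls. Fluorescence was read on a plate reader. Experiments were repeated independently at least three times.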

[8] = system: AjCCKP1; assay: In vivo relative AjCCKP1 expression in intestine, RT-qPCR; set-up: species or system Apostichopus japonicus; settings: AjTRH7 0.05 mg/mL (LTG) injection; F(2,10)=8.091, P<0.05; Figure 7B
[9] = system: Apostichopus japonicus; assay: In vivo weight gain rate; settings: 0.05 mg/mL (LTG) vs 0.5 mg/mL (HTG) AjTRH7
Procedure, shortened: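 Sub-adult sea cucumbers (30±5.8 g) were kept in filtered UV-sterilised seawater (18–20°C, 32 ppt, 12:12 h light/dark), six per tank and five tanks per group (30 per group), fed ad libitum each morning (commercial feed:sea mud 1:3). Peptide in sterile seawater at 0.5 or 0.05 mg/mL, or seawater alone, was injected orally into the coelom at 0.1% (v/w) every two days at noon for over 25 days. Body weight was taken at start and end to derive WGR. Analysis used linear mixed models with tank as random factor and Tukey tests.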

[10] = system: AjTRHR; assay: ERK1/2 phosphorylation; type: cell-based, Apostichopus japonicus; settings: AjTRH7 10^−6 mol/L
Procedure, shortened: (§1)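 HEK293T cells (DMEM, 10% FBS, 37°C, 5% CO2) were transfected at ~70% confluence with AjTRHR-pcDNA3.1(+) or empty vector using Lipofectamine 2000. Receptor cells received 10^−6 mol/L peptide for 0, 5, 15, 30, 45 or 60 min at 37°C. Lysate protein was BCA-normalised, run on 10% SDS-PAGE, blotted to PVDF and probed for pERK1/2 (1:2 000) and total ERK1/2 (1:1 000). Bands were ECL-detected and densitometry expressed as pERK/tERK; six repetitions, mean+SEM.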

[11] = system: AjCCKP1; assay: In vivo relative AjCCKP1 expression in circumoral nerve ring; set-up: species or system Apostichopus japonicus; settings: AjTRH7 0.5 mg/mL (HTG) injection; F(2,10)=6.852, P<0.05; Figure 7A
[12] = system: HEK293T cells transfected with empty pcDNA 3.1(+) vector; assay: ERK1/2 phosphorylation, empty pcDNA 3.1; type: cell-based, human; settings: AjTRH7 10^−5 mol/L, negative control, Figure 4E
Procedure, shortened: as §1

Substance: thyrotropin-releasing hormone [TRH]
feeding motivation and feeding behavior [1]: suppress feeding motivation and inhibit feeding behavior
body weight [2]: reduced body weight
food intake [2]: suppress food intake
resting metabolic rate [2]: elevate resting metabolic rates

binding to AjTRHR ([5]; inferred from receptor assays in HEK293T cells expressing AjTRHR): binds to AjTRHR
Substance: pQYFA [AjTRH1]
cAMP accumulation [3]: cAMP accumulation
food intake (summary) [4]: inhibited food intake
agonism at AjTRHR [5]: activates AjTRHR by increasing cAMP levels
Ca2+ mobilization (SRE-driven luciferase activity) [6]: no Ca^2+ mobilization was observed; also recorded: does not induce significant Ca^2+ influx

Substance: EWFKWPSGPLQ
Ca2+ response to reverse peptide sequence [7]: no observable responses

agonism at AjTRHR [5]: acts as an agonist for AjTRHR
Substance: pQLPGSPWKFWE [AjTRH7]
cAMP accumulation [3]: cAMP accumulation
AjCCKP1 expression in intestine [8]: significantly up-regulated
inhibitory effect, LTG compared with HTG (WGR context) [9]: stronger inhibitory effect in the LTG group than in the HTG group
p-ERK1/2 activity at 15 min ([10]; 15 min, 37°C, mean±SEM (n=6), F(5,10)=5.563, P<0.05, Figure 4E): markedly increased
p-ERK1/2 activity at 30 min ([10]; 30 min, 37°C, mean±SEM (n=6), F(5,10)=5.563, P<0.05, Figure 4E): markedly increased
p-ERK1/2 after the peak ([10]; after 15 min peak, up to 60 min): subsequently returning to baseline levels
AjCCKP1 expression in CNR [11]: significantly up-regulated
food intake (summary) [4]: inhibited food intake
p-ERK1/2 response in empty vector cells [12]: no significant responses
